According to ChEMBL document CHEMBL1137851, “2-Substituted benzoxazinone analogues as anti-human coronavirus (anti-HCoV) and ICAM-1 expression inhibition agents” (Bioorg Med Chem Lett, 2004):
Values after ≈ are worked out from the molar mass of the structure shown. Numbered stars: 1 amine (or outer) side, 2 acyl side, 3 side chain; on linkers, the order of the positions; unused ones are H or OH. Bridge positions count the residues as written; N and C are the ends. Square brackets hold non-standard residues; d marks the D form. Peptide text beside a SMILES is read from it. I, II: the chains in the order shown. Actinocin(1to9) = Cc1c2oc3c(C)ccc(C(=O)[*:2])c3nc-2c(C(=O)[*:1])c(N)c1=O; NMeV = CN[C@H](C(=O)O)C(C)C; Sar = CNCC(=O)O

Test system: MRC5; call rule not given here
Assay: inhibitory concentration against anti-human coronavirus (HCoV) was determined in MRC-5 cells (human fibroblasts); Inactive
Format: functional, cell-based
Outline: (§1)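 MRC-5 human fibroblasts (1.0×10^5 cells/mL in 3% FBS-DMEM) seeded and held 24 h at 37 °C, then infected with HCoV strain 229E at 20 TCID₅₀/well for 2 h at 37 °C. Compound added afterwards at various concentrations, in triplicate. Cell viability read by XTT after 4 days at 37 °C. Actinomycin D served as positive control.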

Row | SMILES | IC50
1 | COc1cccc2c(=O)oc(-c3ccccc3Br)nc12 | Not Active
2 | O=c1oc(-c2ccccc2Cl)nc2c1ccc1ccccc12 | Not Active
3 | O=c1oc(-c2ccccc2F)nc2c1ccc1ccccc12 | Not Active
4 | O=c1oc(-c2ccccc2Br)nc2c1ccc1ccccc12 | Not Active

Test system: not listed separately
Assay: Effective dose for inhibition of intercellular adhesion molecule 1 (ICAM 1) expression
Format: functional

Row | SMILES | ED50 [µg/mL]
5 | COc1cccc2c(=O)oc(-c3ccc(Cl)cc3)nc12 | 0.5 (≈ 1.74 µM)
6 | COc1cccc2c(=O)oc(-c3ccc(Br)cc3)nc12 | 1 (≈ 3.01 µM)

Test system: MRC5
Assay: inhibitory concentration against anti-human coronavirus (HCoV) was determined in MRC-5 cells (human fibroblasts)
Format: functional, cell-based
Outline: as §1

Row | SMILES | IC50 [µg/mL]
7 | COc1cccc2c(=O)oc(-c3ccccc3Cl)nc12 | 5.79 (≈ 20.1 µM)
8 | COc1cccc2c(=O)oc(-c3ccc(Cl)cc3)nc12 | 7.59 (≈ 26.4 µM)
9 | COc1cccc2c(=O)oc(-c3ccc(Br)cc3)nc12 | 6.08 (≈ 18.3 µM)
10 | COc1cccc2c(=O)oc(-c3cccc(Cl)c3)nc12 | 5.06 (≈ 17.6 µM)
11 | COc1cccc2c(=O)oc(-c3ccccc3F)nc12 | 1.92 (≈ 7.08 µM)
12 | Cc1c2oc3c(C)ccc(C(=O)N[C@@H]4C(=O)N[C@H](C(C)C)C(=O)N5CCC[C@H]5C(=O)N(C)CC(=O)N(C)[C@@H](C(C)C)C(=O)O[C@@H]4C)c3nc-2c(C(=O)N[C@@H]2C(=O)N[C@H](C(C)C)C(=O)N3CCC[C@H]3C(=O)N(C)CC(=O)N(C)[C@@H](C(C)C)C(=O)O[C@@H]2C)c(N)c1=O [DACTINOMYCIN] (I: T[dV]P[Sar][NMeV] / II: T[dV]P[Sar][NMeV]; ester I:1-I:C, II:1-II:C; linker I:N-II:N via Actinocin(1to9)) | 0.02 (≈ 0.0159 µM)
13 | COc1cccc2c(=O)oc(-c3ccccc3)nc12 | 6.83 (≈ 27 µM)
